# GASC1 inh = blocks human GASC-1 (KDM4C) demethylase activity. Q9H3R0. inhibition, % at 12.5 µM. GST-KDM4C 2-372, H3K9me3 peptide, LANCE TR-FRET. 96,000 compounds, 0.15% hits;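 active = mean replicate inhibition above about 25%, with at least 55% of replicates also reaching it, limit read from the data, passing the limit was not always enough; inconclusive = only one of those two conditions met; inactive = neither condition met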
# Target sequence (Q9H3R0 2-372 limits assumed): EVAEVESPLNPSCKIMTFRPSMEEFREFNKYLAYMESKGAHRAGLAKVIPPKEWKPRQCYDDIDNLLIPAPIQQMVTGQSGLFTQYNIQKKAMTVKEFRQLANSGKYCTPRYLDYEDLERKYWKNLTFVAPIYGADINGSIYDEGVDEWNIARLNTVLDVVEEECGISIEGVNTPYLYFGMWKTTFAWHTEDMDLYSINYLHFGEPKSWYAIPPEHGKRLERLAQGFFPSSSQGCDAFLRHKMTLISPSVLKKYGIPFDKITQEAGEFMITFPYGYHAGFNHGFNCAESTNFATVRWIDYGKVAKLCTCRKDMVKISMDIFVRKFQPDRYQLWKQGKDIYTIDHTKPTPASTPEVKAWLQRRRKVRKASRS
#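 Assay system: GST-GASC-1 enzyme fragment 2-372 | Amount: 10 nM enzyme | Medium: HEPES buffer, pH 7.5, plus ascorbate | Reagent: H3K9me3 peptide substrate, Fe(II), 2-oxoglutarate | Doses: Single-point compound screen | Incubation: 30 min demethylation and 1 h detection at room temperature | Measured by: LANCE TR-FRET, excitation 340 nm, emissions 618 and 671 nm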
# T cruzi growth-1 = inhibitors of T. cruzi proliferation; T. cruzi beta-gal in NIH3T3, GalScreen luminescence, 90 h; inhibition, % at 8.34 µM; 77,000 compounds, 5.9% hits;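 active = mean inhibition above about 93%, with at least 55% of replicates each passing it, limit read from the data, passing the limit was not always enough; inconclusive = only one of those two conditions holds; inactive = neither condition holds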
# IDH1 mut inh = inhibitors of human IDH1 R132H; O75874; IDH1 R132H reductase, diaphorase/resazurin fluorescence, 60 min; inhibition, % at 10 µM; 70,000 compounds, 0.18% hits; AID 624101; in the data active = inhibition above about 34%; inconclusive = no clear call, values can overlap the other calls; inactive = below about 11%
# T cruzi growth-2 = inhibitors of T. cruzi proliferation | T. cruzi beta-gal in NIH3T3, GalScreen luminescence, 90 h | shares compounds with T cruzi growth-1 | 5,600 compounds, 72% hits | inhibition, % at 8.35 µM;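 active = mean replicate inhibition above about 95% and at least 55% of replicates individually reaching it, limit read from the data; inconclusive = only one of the two criteria is met; inactive = neither criterion is met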
# T cruzi growth-3 = inhibitors of T. cruzi proliferation | shares compounds with T cruzi growth-1 | T. cruzi beta-gal in NIH3T3, GalScreen luminescence, 90 h | inhibition, % at 2.09 µM | 5,600 compounds, 21% hits | AID 651740;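 active = mean inhibition above about 95%, with at least 55% of replicates also reaching it, limit read from the data; inconclusive = meets just one of the two conditions; inactive = meets neither condition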
# NIH3T3 tox = cytotoxicity in mouse NIH/3T3 fibroblasts | 5,600 compounds, 14% hits | cytotoxicity (signal decrease), % at 8.35 µM | AID 651742 | NIH/3T3 viability, CellTiter-Glo ATP luminescence, 90 h | shares compounds with T cruzi growth-1;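 active = mean signal decrease across replicates above about 35% based on untreated-well scatter, with enough replicates individually passing, limit read from the data; inconclusive = no rule stated though some were filed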
# NIH3T3 tox 2 = cytotoxicity in mouse NIH/3T3 fibroblasts; shares compounds with T cruzi growth-1; NIH/3T3 viability, CellTiter-Glo ATP luminescence, 90 h; inhibition, % at 24.9 µM; 5,600 compounds, 56% hits;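 active = mean loss of cell viability signal at or above a set limit, and enough replicates individually reaching it; inconclusive = meets only the mean limit or only the replicate share; inactive = meets neither condition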
# Hits are given with their value; . = inactive; ? = inconclusive; / = no result shown. The sample as a whole holds a higher share of hits than the screen did.
SMILES,GASC1 inh,T cruzi growth-1,IDH1 mut inh,T cruzi growth-2,T cruzi growth-3,NIH3T3 tox,NIH3T3 tox 2
CCC(=O)N1CC[C@@H]2[C@H](CO)Nc3ccc(-c4ccc(C(=O)N(C)C)cc4)cc3[C@@H]21,.,108,/,101,.,.,.
Cc1ccc(-c2cnc3c(c2)C(=O)N([C@H](C)CO)C[C@@H](C)[C@H](CN(C)Cc2ccccc2F)O3)cc1,.,.,.,/,/,/,/
CCC(=O)N(C)C[C@H]1Oc2cc(C#CC3CCCCC3)ccc2S(=O)(=O)N([C@H](C)CO)C[C@H]1C,.,.,.,/,/,/,/
Cc1ccccc1-c1nnc(SCC(=O)Nc2ccc(C(C)C)cc2)n1C,/,/,.,/,/,/,/
COc1ccc(CN(C)C[C@@H]2OCCCC[C@H](C)Oc3ccc(NC(=O)Nc4ccc(OC)cc4)cc3C(=O)N([C@@H](C)CO)C[C@H]2C)cc1,.,.,/,/,/,/,/
C[C@H](CO)N1C[C@H](C)[C@H](CN(C)C(=O)Nc2ccc(C(F)(F)F)cc2)Oc2cc(-c3ccncc3)ccc2S1(=O)=O,.,.,.,/,/,/,/
N#C[C@@H]1[C@H](c2ccccc2)[C@H](CO)N1S(=O)(=O)c1ccc(F)cc1,.,.,/,/,/,/,/
COC(=O)C1(Cc2ccc(O)c(CC=C(C)C)c2)OC(=O)C(OC)=C1c1ccc(O)cc1 (stereo unspecified),/,/,.,/,/,/,/
CC(C)NC(=O)N(C)C[C@@H]1Oc2cc(-c3cncnc3)ccc2S(=O)(=O)N([C@@H](C)CO)C[C@@H]1C,.,.,.,/,/,/,/
C[C@H](CO)N1C[C@H](C)[C@H](CN(C)Cc2ccc(-c3ccccc3)cc2)Oc2ccc(NS(=O)(=O)c3cccs3)cc2C1=O,.,.,.,/,/,/,/
COCC#Cc1ccc([C@H]2[C@@H](CO)N3CCCCN(Cc4cncnc4)C[C@@H]23)cc1,.,107.5,/,.,.,.,.
CCOc1ccccc1-c1nnc(SCC(=O)Nc2ccc(I)cc2)o1,/,/,.,/,/,/,/
C[C@@H]1CCCCO[C@H](CN(C)C(=O)NC2CCCCC2)[C@H](C)CN([C@@H](C)CO)C(=O)c2cc(NS(=O)(=O)c3ccccc3)ccc2O1,.,102.1,.,104.2,.,.,.
COc1ccccc1-c1ccc2c(c1)[C@@H]1[C@@H](CCN1S(=O)(=O)c1ccccc1OC)[C@H](CO)N2,.,.,/,/,/,/,/
COC(=O)c1c(NC(=S)Nc2cccc(NC(C)=O)c2)sc(C)c1C,/,/,.,/,/,/,/
Cc1cccc(CN(C)C[C@@H]2Oc3ncc(-c4cccc(C(F)(F)F)c4)cc3C(=O)N([C@H](C)CO)C[C@@H]2C)c1,.,.,.,/,/,/,/
CN(C)CCNC(=O)c1cc(-c2cccnc2)nc2c(Cl)cccc12,/,/,.,/,/,/,/
C[C@@H]1CCCCO[C@H](CN(C)S(=O)(=O)c2ccc(F)cc2)[C@H](C)CN([C@H](C)CO)C(=O)c2cc(NC(=O)Nc3ccc(F)cc3)ccc2O1,.,100.5,.,96.1,109.6,.,39.6
O=S(=O)(c1cccs1)N1CCCCN2[C@H](CO)[C@H](c3ccc(C4=CCCCC4)cc3)[C@H]2C1,/,105,/,107,.,.,104
O=C(Cc1ccncc1)N1CC[C@@H]2[C@H](CO)Nc3ccc(-c4ccccc4F)cc3[C@@H]21,.,112,/,107,.,.,?
CN(C)c1ccc2c(c1)[C@H]1C[C@@H](CC(=O)NCc3ccc(Oc4ccccc4)cc3)O[C@@H](CO)[C@H]1O2,.,108,.,.,.,.,.
Cc1cc2ncn(CC(O)COc3ccc4cc(Br)ccc4c3)c2cc1C (stereo unspecified),/,/,.,/,/,/,/
CCCC#Cc1ccc2c(c1)O[C@@H](CN(C)Cc1ccccn1)[C@@H](C)CN([C@H](C)CO)S2(=O)=O,.,?,.,96,.,?,.
CCN(CC)CCn1nnc2c(=O)oc3ccccc3c21,/,/,.,/,/,/,/
CN1CCN(C(CC(=O)Nc2cccc([N+](=O)[O-])c2)C(=O)O)CC1 (stereo unspecified),/,/,.,/,/,/,/
Cc1cccc(-c2ccc([C@@H]3[C@H](CO)N4CCCCN(S(=O)(=O)c5cccs5)C[C@@H]34)cc2)c1,.,103,/,106,.,47,102

# Screening data (PubChem)
